Compound activity deposited in PubChem by several laboratories.
Compounds with a hit are over-represented: about 2.6% of the library has one in this group of screens.
procasp3 activ: procaspase-3 (human) activation; P42574; recombinant procaspase-3 D3A, Ac-DEVD-pNA absorbance 405 nm; activation, % at 8.5 µM; 330,000 compounds, 0.11% hits; AID 463141;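 active means activation above the mean of all tested compounds plus 3 SD, cut at about 21% in these data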;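 further: 0% = DMSO alone and 100% = DMSO wells spiked with extra 5 µM PC-3 D3A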
Target sequence (P42574 whole entry D9A/D28A/D175A): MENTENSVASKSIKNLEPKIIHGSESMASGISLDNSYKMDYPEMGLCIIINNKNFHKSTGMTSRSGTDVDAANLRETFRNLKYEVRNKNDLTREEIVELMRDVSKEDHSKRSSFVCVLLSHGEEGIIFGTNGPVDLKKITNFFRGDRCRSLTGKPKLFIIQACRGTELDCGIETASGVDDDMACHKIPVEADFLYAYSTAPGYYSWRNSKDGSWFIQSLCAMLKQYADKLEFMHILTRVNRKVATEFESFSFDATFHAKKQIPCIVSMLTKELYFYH
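Assay system: Autoprocessing-dead procaspase-3 D3A mutant enzyme; also added: Ac-DEVD-pNA; doses: one concentration, 8.5 µM nominal, 0.8% DMSO; times: 1 h compound preincubation, 2 h substrate hydrolysis at 25 °C; technique: 405 nm absorbance of p-nitroaniline, reads at 0 and 120 min; measure: % activation between DMSO and enzyme-spiked controls; repeats: single replicate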
procasp7 counter: activates human procaspase-7, counter-screen for procaspase-3 activators | P55210 | recombinant procaspase-7, Ac-DEVD-pNA absorbance 405 nm; D23A/D198A/D206A triple mutant, cannot self-cleave; scale: DMSO 0, 5 µM enzyme 100 | activation, % at 8.5 µM | 330,000 compounds, 0.093% hits | AID 463210;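 active means percent activation above the screen-wide mean plus 3 SD, cut at about 25% in these data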
Target sequence (P55210 whole entry D23A/D198A/D206A): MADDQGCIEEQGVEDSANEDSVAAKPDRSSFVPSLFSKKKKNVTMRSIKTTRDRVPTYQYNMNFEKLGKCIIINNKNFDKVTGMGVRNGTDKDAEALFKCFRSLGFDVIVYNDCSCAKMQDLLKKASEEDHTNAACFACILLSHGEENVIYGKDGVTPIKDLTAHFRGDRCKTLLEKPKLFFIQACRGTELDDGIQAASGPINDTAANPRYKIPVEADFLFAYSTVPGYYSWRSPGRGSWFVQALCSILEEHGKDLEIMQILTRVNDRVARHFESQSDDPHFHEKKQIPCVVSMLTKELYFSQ
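Assay system – Uncleavable procaspase-7 mutant enzyme · Quantity – 2 µM procaspase-7 mutant as dispensed · Times – 1 h preincubation, 2 h reaction · Dosing – single nominal 8.5 µM compound dose, 0.8% DMSO final · Buffer or medium – Zinc-free 50 mM HEPES buffer, pH 7.4, with NaCl and Triton X-100 · Detection – Epi-absorbance of released pNA at 405 nm, two timepoints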
AHR activator: activators of human aryl hydrocarbon receptor | 320,000 compounds, 2.5% hits | AID 2796 | activation, % at 5 µM | P35869 | AHR-responsive luciferase reporter cells, luminescence; in the data active means activation above about 47%;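 further: 0% = vehicle wells and 100% = reference agonist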
PolyA inh: inhibitors of polyadenylation in S. cerevisiae; activity score, % at 12 µM; AID 1875; 300,000 compounds, 0.02% hits; S. cerevisiae SKY197-pL101 polyadenylation reporter, beta-gal luminescence; efflux-impaired pdr1/pdr3 knockout yeast; score 100 = 6 SD above DMSO;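 active means lowest replicate activity score at least 50, where 100 means six control SD above control mean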;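 further: yeast exposed to compound for 9 h at 30 °C; higher score means more reporter readthrough which indicates perturbed polyadenylation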
* marks the source's active call; other numbers are inactive results; / = not tested or not shown.

SMILES	procasp3 activ	procasp7 counter	AHR activator	PolyA inh
O=C(COC(=O)c1ccccc1-n1cnnn1)c1ccc(F)cc1	-1	-3	2	12
CN(CC(=O)Nc1ccc(N2CCOCC2)cc1)CC(=O)Nc1ccc(N2CCOCC2)cc1	-3	-1	52*	8
CC(=O)Nc1cccc(NC(=O)CSc2ncc(C(=O)Nc3ccc(F)cc3)c(=O)n2C)c1	7	0	66*	7
COCc1cc(=O)[nH]c(Nc2nc3ccc(C)cc3o2)n1	1	6	48*	13
N/C(=N\OC(=O)c1cccc(Cl)c1)c1ccccn1	-8	-3	70*	-4
CCN(CC)S(=O)(=O)c1ccc2nc(NC(=O)c3cccs3)sc2c1	-11	8	72*	-12
O=[N+]([O-])c1cc(-c2cnc3ccccc3n2)ccc1Cl	5	8	30	0
O=C1NCCN(Cc2ccc(Cl)c(F)c2)C1CC(=O)N1CCCCO1 (stereo not drawn)	8	2	-2	-2
CC(C)=CCc1c(O)cc2c(c1O)C(=O)CC(c1ccccc1)O2 (stereo not drawn)	9	-3	51*	-13
O=C(COc1ccccc1[N+](=O)[O-])Nc1ccc(Br)cc1	0	1	53*	/
COc1ccc(-c2cc3ccccc3[nH]2)cc1	5	11	21	-11
CNC[C@H](NC[C@@H](NCCCc1ccccc1)c1ccccc1)[C@H](C)O	3	-10	-3	-4
COc1ccc(-c2c(-c3ccc(OC)nc3)c3ccccc3n2C)cc1	-26	-44	63*	/
O=C(Nc1ccc2c(c1)OCO2)c1cnccn1	-4	9	66*	-9
Cc1cccc(N=c2c([N+](=O)[O-])nn(-c3ccc(Cl)cc3)n2O)c1	-3	6	62*	-4
c1coc(-c2nnc(-c3ccc4c(c3)OCO4)o2)c1	/	/	/	-6
CCCc1cc(C(=O)N/N=C/c2ccc(CC)s2)c2ccccc2n1	5	-2	41	-13
Cc1ccc(Nc2ncnc3c2oc2ccccc23)cc1	-5	7	54*	-6
COCCNC(=O)CSc1n[nH]c(=O)n1CCc1ccccc1	-7	-11	2	-6
CN(C)c1ccc(/C=N/NC(=O)c2ccc(-n3cnnn3)cc2)cc1	1	-7	3	/
O=c1[nH]cnc2c1sc1nc3c(c(-c4ccc(Cl)cc4)c12)CCC3	4	5	-2	-6
COCCNC(=O)c1cc2nc(-c3ccccc3)cc(C)n2n1	-4	11	1	10
O=C(/C=C/c1cccc([N+](=O)[O-])c1)NCc1cccnc1	-8	10	63*	15
Nc1ccc(O)c(-c2nc3ccccc3s2)c1	6	-4	22	-5
C/C(=N\Nc1ccc(Cl)cc1)c1ccccn1	-3	-15	68*	-9
SMILES	procasp3 activ	procasp7 counter	AHR activator	PolyA inh
CCc1cc2cc3c(cc2nc1SCC(=O)N1CCN(C(=O)c2ccco2)CC1)OCO3	3	-2	18	1
C[C@@]12CCC[C@@](C)(C(=O)O)C1CC[C@@]13C[C@@H](NCc4ccccc4)[C@@](C)(CCC12)C3 (stereo partly drawn)	8	0	2	/
CCSc1nsc(NC(=O)Nc2ccccc2F)n1	-5	5	78*	-1
Cc1ccc(-n2nc3c(c2NC(=O)C(C)C)CS(=O)(=O)C3)cc1	1	12	3	-4
CN(CC(=O)Nc1c(Cl)cccc1Cl)C(=O)c1cc2ccccc2cc1O	-10	12	7	13
O=C(O)c1ccc(/C=N/NC(=O)c2cc(-c3ccc4c5c(cccc35)CC4)n[nH]2)cc1	-10	5	78*	19
CCOc1ccc(/C=N/NC(=O)c2cc3c(OC)cc(OC)c(OC)c3[nH]2)cc1	6	-3	48*	12
CC1CCC(C(C)C)C(OC(=O)COC(=O)c2ccc(=O)[nH]c2)C1 (stereo not drawn)	-4	7	2	13
O=C(Nc1ccc(F)c(Cl)c1)Nc1csc2ccccc12	-9	-7	73*	-11
c1ccc2c(c1)NC(c1ccncc1)n1c-2nc2ccccc21 (stereo not drawn)	1	1	70*	-3
Cc1ccccc1Cn1cc(NC(=O)c2cc(-c3ccco3)on2)cn1	-7	6	57*	-20
CCCc1cc(=O)[nH]c(SCC(=O)c2c(C)[nH]c3ccccc23)n1	2	2	60*	9
Fc1ccccc1NC(=S)N/N=C/c1ccccc1Br	-5	9	124*	14
CCc1nc(SCc2cccnc2)c2c(=O)n(C)c(=O)n(C)c2n1	-1	4	48*	1
Cc1cc2ncn(/N=C/c3cccnc3)c2cc1C	3	14	26	-19
COc1ccc(NC(=O)C2CC(c3ccccc3O)=NO2)cc1OC (stereo not drawn)	4	12	3	-5
COc1cc(-c2c(-c3ccsc3)sc3ccccc23)cc(OC)c1OC	3	11	0	/
Cn1c(=O)oc2cc(S(=O)(=O)N3CCC(C(=O)NCCc4ccccc4)CC3)ccc21	5	5	2	-19
COC(=O)N/N=C/c1cn(Cc2ccccc2F)c2ccccc12	-3	-6	58*	2
COc1cc2c(C)nc3onc(-c4ccccc4)c3c2cc1OC	-9	4	71*	-30
O=C1C=C(c2ccc3c(c2)OCO3)C[C@@H](c2ccc3c(c2)OCO3)C1	0	-1	61*	/
COC(=O)N/N=C/c1cn(Cc2ccc(F)cc2)c2ccccc12	0	3	26	-12
Fc1ccc2[nH]c3c(c2c1)CN(C(=S)NCc1ccccc1)CC3	-4	0	1	-10
Brc1ccccc1-c1nc(-c2ccccc2)no1	6	-6	50*	-11
Cc1oc2c(c1C(=O)c1ccccc1)C(=O)C(=O)c1ccccc1-2	-4	-2	64*	-23
SMILES	procasp3 activ	procasp7 counter	AHR activator	PolyA inh
CCCCCCC(=O)Nc1nc(C)c(-c2csc(Nc3ccc(Cl)cc3)n2)s1	-4	-9	62*	-13
COc1cc(OC)cc(C(=O)Nc2cccc3ccccc23)c1	3	7	14	-10
COc1ccc(-c2csc(NC(=O)c3c(OC)cccc3OC)n2)cc1	9	5	-13	-11
CCCN(C(=O)Cn1nc(C)c([N+](=O)[O-])c1C)c1c(N)n(Cc2ccccc2)c(=O)[nH]c1=O	-1	12	2	-9
COc1ccc(Nc2nc(N)nc(CSc3nc(C)cc(C)n3)n2)cc1	-4	7	28	/
COc1ccnc(CSC(N)=Nc2ccccc2C(F)(F)F)c1	2	17	6	-5
CC(C)c1nnc(NC(=O)c2cccs2)s1	13	-2	53*	15
O=C(COc1ccc2c3c(c(=O)oc2c1)CCC3)Nc1ccccn1	-4	-5	0	-2
CCOc1ccccc1Nc1nc(-c2sc(NC(=O)c3ccc([N+](=O)[O-])cc3)nc2C)cs1	-3	-9	30	1
O=C(N/N=C\c1ccc(Sc2ccccn2)o1)c1cccc(Br)c1	-3	8	61*	-10
COc1ccc(O)c(/C=N/NC(=O)CCC(=O)Nc2cccc(C)c2)c1	-3	7	10	-4
